An excerpt weighted towards active compounds, which were near 2.9% of everything screened.
SENP1 inh = human SENP1 catalytic domain inhibitors, primary screen, biochemical, FRET, uHTS. Sentrin-specific protease 1 (Homo sapiens), Q9P0U3. inhibition, % at 10 µM. 360,000 compounds, 0.21% hits. recombinant SENP1 catalytic domain, CyPet-SUMO1-YPet FRET cleavage;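 active = inhibition at least 30% at 10 µM, raw YFP signal under a set limit, fluorescence ratio 0.5 to 1.5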;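 note: 0% = enzyme with DMSO and 100% = no enzyme wells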
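Assay system – human recombinant His6-tagged SENP1 catalytic domain enzyme · Input – SENP1 enzyme, 20 pM final · Buffer or medium – Tris pH 8 buffer plus EDTA, NaCl, BME, BSA, NP40, catalase · Schedule – 50 min reaction at room temperature · Technique – FRET read of cyan and yellow fluorescence · Control set – no-enzyme wells low, DMSO-plus-enzyme wells high control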
SENP8 block-1 = human SENP8 protease inhibitors, primary screen, biochemical, fluorescence, Nedd8 protein substrate, uHTS; recombinant SENP8; inhibition, % at 20 µM; 360,000 compounds, 0.64% hits; Sentrin-specific protease 8 (Homo sapiens), Q96LD8; in the data active = inhibition mostly above about 40%, no sharp cut-off; inactive = mostly below about 27%
HSP90 inh = HSP90 inhibitors, primary screen, cell lysate, luminescence; Rabbit reticulocyte lysate, luciferase refolding luminescence, 3 h; inhibition, % at 5.6 µM; AID 1789, 2009; 290,000 compounds, 0.91% hits; Heat shock protein HSP 90 (rabbit reticulocyte lysate; luciferase refolding);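 active = inhibition above the screen-wide mean plus 3 SD, computed separately per campaign, cut at about 16% in these data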;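 note: 0% = DMSO wells and 100% = 60 µM geldanamycin wells; inhibitors lower the luminescence because luciferase stays unfolded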
SENP6 block = SENP6 protease inhibitors, primary screen, biochemical, luminescence, uHTS; 330,000 compounds, 1.8% hits; Sentrin-specific protease 6 (Homo sapiens), Q9GZR1; Recombinant SENP6 catalytic domain, aminoluciferin luminescence; AID 2599, 2010; inhibition, % at 10 µM;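 active = inhibition above about 50% at the single tested dose, limit read from the data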;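 note: plate controls were DMSO wells with enzyme for no effect and DMSO wells lacking enzyme for full effect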
Target sequence (Q9GZR1 628-1112 limits assumed): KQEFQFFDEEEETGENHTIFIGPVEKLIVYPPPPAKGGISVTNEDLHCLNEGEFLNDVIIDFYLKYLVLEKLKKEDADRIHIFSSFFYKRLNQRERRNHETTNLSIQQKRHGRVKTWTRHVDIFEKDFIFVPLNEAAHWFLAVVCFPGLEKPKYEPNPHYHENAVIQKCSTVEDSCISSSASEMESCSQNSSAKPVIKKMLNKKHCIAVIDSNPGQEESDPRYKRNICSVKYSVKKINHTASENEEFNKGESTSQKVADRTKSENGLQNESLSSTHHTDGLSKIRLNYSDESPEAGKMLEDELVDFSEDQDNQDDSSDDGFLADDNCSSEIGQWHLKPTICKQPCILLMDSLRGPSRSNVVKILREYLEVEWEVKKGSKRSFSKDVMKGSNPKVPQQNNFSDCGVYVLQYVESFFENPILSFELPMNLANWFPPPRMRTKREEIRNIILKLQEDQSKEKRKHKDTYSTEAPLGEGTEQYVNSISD
SENP8 block-2 = SENP8 protease inhibitors, primary screen, biochemical, luminescence; Sentrin-specific protease 8 (Homo sapiens), Q96LD8; purified SENP8, Z-RLRGG-aminoluciferin cleavage; inhibition, % at 10 µM; 330,000 compounds, 1.2% hits; AID 2540, 2010; in the data active = inhibition above about 50%
SENP7 inh = SENP7 protease inhibitors, primary screen, biochemical, luminescence, uHTS; 330,000 compounds, 1.5% hits; inhibition, % at 5 µM; recombinant SENP7, Z-RLRGG-aminoluciferin luminescence, 40 min; Sentrin-specific protease 7 (Homo sapiens), Q9BQF6;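 active = inhibition above about 50% at the single test dose, limit read from the data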;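 note: plate controls were DMSO with enzyme for no effect and no enzyme buffer wells for full effect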
SENP1 inh conf = human SENP1 catalytic domain inhibitors, confirmation, biochemical, FRET endpoint, single concentration; AID 651678, 2012; shares compounds with SENP1 inh; recombinant SENP1, CyPet-SUMO1-YPet FRET cleavage; 520 compounds, 34% hits; inhibition, % at 10 µM; in the data active = inhibition mostly above about 35%, no sharp cut-off; inactive = mostly below about 32%;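 note: 0% = enzyme with DMSO and 100% = no enzyme control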
SENP1 kinetic = human SENP1 catalytic domain inhibitors, confirmation, biochemical, kinetic FRET, single concentration; 520 compounds, 26% hits; inhibition, % at 10 µM; shares compounds with SENP1 inh; recombinant SENP1, CyPet-SUMO1-YPet FRET kinetic cleavage; AID 651690, 2012; in the data active = inhibition mostly above about 32%, no sharp cut-off; inactive = mostly below about 29%;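 note: 0% = DMSO with enzyme and 100% = no enzyme substrate only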
An asterisk follows results filed as active; · = no result shown.

SMILES	SENP1 inh	SENP8 block-1	HSP90 inh	SENP6 block	SENP8 block-2	SENP7 inh	SENP1 inh conf	SENP1 kinetic
CSc1nc(N)nc2c1ncn2CC(=O)N[C@H](C)c1cccc2ccccc12	2	-81	·	-7	-1	5	·	·
CC(=O)Nc1cc(-c2ccc(N3CCN(C)CC3)cc2)cn2c(-c3cccc(C(C)=O)c3)cnc12	37*	3	·	·	·	·	20	13
CCOC(=O)c1c(NC(=O)c2cc(-c3ccc(O)cc3)on2)sc(C(C)=O)c1C	31*	-132	-4	4	16	-9	-3	-8
Cc1cc(C)n2c(Nc3c(C)cccc3C)c(-c3cccnc3)nc2n1	64*	-43	·	·	·	·	39*	27
COc1ccc(OC)c(CCNC(=O)c2ccc3c(=O)[nH]c4c(C(=O)NC(C)C)sc(=S)n4c3c2)c1	50*	22	-4	5	6	3	41*	40*
CN(C)CCCNC(=O)c1cc(C(=O)c2cccc(Cl)c2Cl)c[nH]1	1	15	-3	-14	-7	-5	·	·
O=C(C1=C(Nc2ccccc2)c2ccccc2S(=O)(=O)N1)c1ccccc1	49*	27	6	-19	-9	-1	22	24
COc1ccc(C(=O)C(C)[n+]2ccc(C)c3ccccc32)cc1[N+](=O)[O-] (stereo not given)	78*	10	-1	0	-3	8	6	8
COc1ccc2c(c1)/C(=C\c1cccc(/C=C3/C(=O)Nc4ccc(OC)cc43)n1)C(=O)N2	1	13	·	·	·	·	·	·
CC(=O)Oc1ccc(N2C(=O)C3C(C2=O)C(C(=O)c2ccc(Cl)cc2)N2CCCC32)cc1 (stereo not given)	61*	3	0	-13	4	2	86*	45*
Cc1ccc2c(c1)C(=C(C#N)C#N)CCN2	36*	-24	·	·	·	·	52*	33*
COCCNC(=O)Cn1cc(/C=N/NC(=O)c2ccc(Oc3ccc(O)cc3)cc2)c2ccccc21	2	-222	-2	-3	0	6	·	·
CN(C)c1ccc(N=Nc2ccccc2C(=O)OCC(=O)NC2CCCC2)cc1	3	26	1	7	0	5	·	·
Cc1csc(NC(=O)c2ccc(C(=O)Nc3nc(C)cs3)cc2)n1	·	·	0	25	17	14	·	·
COc1c(O)cccc1[C@H](O)C1CCN(CCc2ccc(F)cc2)CC1	30*	16	·	2	-5	1	5	11
CC(=O)Nc1ccc(SC[C@H](Cc2ccccc2)N2CC[C@@H](C(C)(C)C)CCC2=O)cc1	-1	14	·	-4	6	4	·	·
Clc1cccc(Cl)c1C[n+]1ccc2ccccc2c1	68*	-44	-1	-3	-12	4	7	13
Clc1ccc(-c2ccc(C=Nc3ccc(N4CCOCC4)cc3)o2)c(Cl)c1	32*	4	3	-2	-4	5	-2	3
CNS(=O)(=O)c1cccc(C(=O)OCC(=O)Nc2ccc3ccccc3c2)c1	3	12	·	3	8	1	·	·
O=[N+]([O-])c1ccc(-c2cn(-c3ccccc3F)c(=S)[nH]2)cc1	30*	31	3	-17	1	-2	13	11

Assay outcomes: PubChem, several laboratories
